From ChEMBL document CHEMBL1124291, “New actinomycin D analogues as superior chemotherapeutic agents against primary and advanced colon tumors and colon xenografts in nude mice” (J Med Chem, 1988) come the findings set out here.

In data set [1] the test system is MC-38. The experiment in a line: Activity against advanced carcinoma C38 Tumor in CDF1 Mice at dose 0.15 mg/kg measured as % inhibition of tumor. It counts as functional. To be noted: Mus musculus.
Data set [2] relates to B16. The experiment in a line: In vivo Antitumor activity against B16 melanoma cells at a optimal dose measured as %ILS (%increase life span). It counts as functional, Mus musculus. The procedure, abridged:
(§1)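 BDF1 mice in groups of nine were implanted ip on day 0 with 0.2 mL of 1:5 (w/v) B16 melanoma brei; drugs were given ip. Survival is reported as median survival time in days with range, and as %ILS, with survivors counted on day 65 out of total injected.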

Data set [3] relates to B16. The experiment in a line: In vivo Antitumor activity against B16 melanoma cells at dose 250 ug/Kg /inj measured as Mean survival time (MST). It counts as functional, Mus musculus. The method, boiled down: as §1
Data set [4] deals with MC-38. The experiment in a line: Activity against advanced carcinoma C38 Tumor in CDF1 Mice at dose 0.30 mg/kg measured as % inhibition of tumor. It counts as functional. As to conditions: Mus musculus.
The subject of data set [5] is MC-38. The experiment in a line: Activity against advanced carcinoma C38 Tumor in CDF1 Mice at dose 0.45 mg/kg measured as % inhibition of tumor. It counts as functional. As to conditions: Mus musculus.
Data set [6] concerns MC-38. The experiment in a line: Activity against advanced carcinoma C38 Tumor in CDF1 Mice at dose 0.60 mg/kg measured as % inhibition of tumor. It counts as functional. As to conditions: Mus musculus.
The subject of data set [7] is MC-38. The experiment in a line: Mean survival time of treated /untreated group x100. (number of over 100-day survivors/ number of total mice in the group) at a dose 0.60 mg/kg. It counts as functional, Mus musculus. As to conditions: dose 0.6 mg/kg. The method, boiled down:
(§2)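 CDF1 mice were implanted sc on day 0 with colon 38 adenocarcinoma fragments (70 mg) and given iv drug on days 1, 5 and 9. %T/C = median survival of treated / untreated × 100. Number of mice surviving over 100 days / group total is given in parentheses.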

Data set [8] concerns MC-38. The experiment in a line: Mean survival time of treated /untreategroup x100. (number of over 100-day survivors/ number of total mice in the group) at a dose 0.075 mg/kg. It counts as functional, Mus musculus. The method, boiled down: as §2
In data set [9] the test system is MC-38. The experiment in a line: Mean survival time of treated /untreategroup x100. (number of over 100-day survivors/ number of total mice in the group) at a dose 0.15 mg/kg. It counts as functional, Mus musculus. The method, boiled down: as §2
Data set [10] relates to MC-38. The experiment in a line: Mean survival time of treated /untreategroup x100. (number of over 100-day survivors/ number of total mice in the group) at a dose 0.30 mg/kg. It counts as functional, Mus musculus. As to conditions: dose 0.3 mg/kg. The method, boiled down: as §2
Data set [11] deals with MC-38. The experiment in a line: Mean survival time of treated /untreategroup x100. (number of over 100-day survivors/ number of total mice in the group) at a dose 0.45 mg/kg. It counts as functional, Mus musculus. The procedure, abridged:
as §2

In data set [12] the test system is MC-38. The experiment in a line: Number of toxic deaths/number of mice in a group of non tumored mice treated in parallel with the tumor-bearing mice and observed for 100 days at a dose 0.075 mg/Kg; value given as 0/9. It counts as functional, Mus musculus. The procedure, abridged:
(§3)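 Non-tumored CDF1 mice were treated in parallel with colon 38 tumor-bearing mice: iv injections on days 1, 5 and 9, groups of nine. Deaths were counted over 100 days of observation and reported as toxic deaths / mice in group.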

In data set [13] the test system is MC-38. The experiment in a line: Number of toxic deaths/number of mice in a group of non tumored mice treated in parallel with the tumor-bearing mice and observed for 100 days at a dose 0.15 mg/Kg; value given as 1/9. It counts as toxicity. To be noted: mouse, in vivo, 2400 h. The procedure, abridged:
as §3

For data set [14], the system named is MC-38. The experiment in a line: Number of toxic deaths/number of mice in a group of non tumored mice treated in parallel with the tumor-bearing mice and observed for 100 days at a dose 0.30 mg/Kg; value given as 0/9. It counts as functional, Mus musculus. The method, boiled down:
as §3

The test system of data set [15] is MC-38. The experiment in a line: Number of toxic deaths/number of mice in a group of non tumored mice treated in parallel with the tumor-bearing mice and observed for 100 days at a dose 0.45 mg/Kg; value given as 1/9. As to conditions: mouse, in vivo, 2400 h. It counts as toxicity. The procedure, abridged: as §3
In data set [16] the test system is MC-38. The experiment in a line: Activity against advanced carcinoma C38 Tumor in CDF1 Mice at dose 0.075 mg/kg measured as % inhibition of tumor. To be noted: Mus musculus. It counts as functional.
The test system of data set [17] is MC-38. The experiment in a line: Number of toxic deaths/number of mice in a group of non tumored mice treated in parallel with the tumor-bearing mice and observed for 100 days at a dose 0.60 mg/Kg; value given as 4/9. As to conditions: mouse, in vivo, 0.6 mg/kg, 2400 h. It counts as toxicity. The method, boiled down: as §3
The subject of data set [18] is HT-29. The experiment in a line: 50% inhibition of incorporationf precursor [3H]thymidine into DNA HT-29 cell lines. It counts as functional, cell-based. As to conditions: Homo sapiens, HT-29, 2 h. The method, boiled down:
(§4)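 HT-29 colon carcinoma monolayers, 10^4 cells per well, five wells per concentration. Drug exposure lasted 2 h, with [³H]thymidine and [2-¹⁴C]uridine (0.5 μCi each) added for the last hour. Cells were washed, trypsinized, counted and precipitated onto glass-fiber filters with 10% TCA. Acid-precipitable radioactivity was measured. IC50 is the concentration inhibiting 50% of incorporation; data are averages of replicate experiments.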

Data set [19] has as its system P388. The experiment in a line: 50% inhibition of incorporation of precursor [3H]thymidine into DNA P388 cell lines. It counts as functional, cell-based. As to conditions: Mus musculus, P388, 2 h.
Data set [20] relates to P388. The experiment in a line: 50% inhibition of incorporation precursor [14C]uridine into RNA P388 cell lines. It counts as functional, cell-based. As to conditions: Mus musculus.
Data set [21] is filed under the species Rattus norvegicus. The experiment in a line: Percent of the unconverted metabolite from incubation mixture containing rat microsomes. It counts as functional. The method, boiled down: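 Tritiated analogues were incubated with two systems. (T) sonicated P388 cell homogenates, 37 °C for 16 h. (M) liver microsomes from phenobarbital-induced rats, 6 h with an NADPH-generating system (glucose-6-phosphate dehydrogenase plus glucose 6-phosphate). Metabolites and water-soluble conjugates were isolated, separated by HPLC and expressed as percentages.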

For data set [22], the species on record is Rattus norvegicus. The experiment in a line: DNA-cleaving ability expressed as % of closed circular pBR322 DNA cleaved at 10 uM conc. It counts as functional. The procedure, abridged:
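pBR322 DNA (200 μM nucleotides) in 10 mM Tris·HCl pH 7.8 and 50 mM NaCl, with 4 mM Na₂S₂O₄ and 100 μM FeCl₂. Incubated with drug for 1 h at 20 °C, kept air-saturated. Supercoiled and open-circular forms were separated by agarose gel electrophoresis, stained with ethidium bromide and quantitated by densitometry. % cleaved was calculated from the open- and closed-circular amounts.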

Data set [23] is filed under the species Rattus norvegicus. The experiment in a line: The formation of adrenochrome from epinephrine in the absence of SOD(super oxide dismutase). It counts as functional. The procedure, abridged: (§5)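 Drug-stimulated superoxide generation with rat liver microsomal enzymes and NADPH as cofactor. NADPH oxidation was read at 340 nm. Adrenochrome formed from epinephrine was read at 480 nm, with or without superoxide dismutase. % stimulation = [(drug-stimulated rate − basal rate)/basal rate] × 100. Values are mean ± standard error of triplicate analyses.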

The species entered for data set [24] is Rattus norvegicus. The experiment in a line: The formation of adrenochrome from epinephrine in the presence of SOD(super oxide dismutase); + denotes ' Inhibited'. It counts as functional. The method, boiled down:
as §5

The species named for data set [25] is Rattus norvegicus. The experiment in a line: Stimulation of NADPH oxidation in the presence of rat liver microsomes. It counts as functional. The method, boiled down:
as §5
A general note: Liver microsomes are vesicles of endoplasmic reticulum, rich in cytochrome P450 enzymes.

The test system of data set [26] is HT-29. The experiment in a line: 50% inhibition of incorporationf precursor [3H]thymidine into RNA HT-29 cell lines. It counts as functional, cell-based. As to conditions: Homo sapiens, HT-29, 2 h; in the assay text read “[14C]uridine” for “[3H]thymidine”. The method, boiled down: as §4
Data set [27] has as its system pBR322 plasmid DNA. The experiment in a line: DNA-cleaving ability expressed as % of closed circular pBR322 DNA cleaved at 100 uM conc.
The test system of data set [28] is P388 (Mus musculus). The experiment in a line: Percent of the unconverted metabolite from incubation mixture containing tumor cell homogenate(T).
Data set [29] concerns P388. The experiment in a line: Antitumor activity in P388/ADR (adriamycin resistant), in male BDF1 mice measured as optimal dose at dose.
The subject of data set [30] is P388. The experiment in a line: Antitumor activity in P388/S(AMD sensitive) in male BDF1 mice measured as optimal dose at dose 0.075-2.5 mg/kg/injection, ip.
For data set [31], the system named is P388. The experiment in a line: Antitumor activity against P388/S (AMD sensitive) in male BDF1 mice measured as optimal dose at dose 1.0-5.0 mg/Kg/inj, ip.
Data set [32] relates to P388. The experiment in a line: Antitumor activity against P388/ADR (adriamycin resistant), in male BDF1 mice measured as optimal dose at dose 1.0-5.0 mg/Kg/inj, ip.

As a reminder, the inhibition in vivo is the drop in the measured response relative to a control, in per cent. Low values mean little suppression, high ones strong suppression. As usually defined, the ILS is the gain in survival time of treated over control animals, in per cent. Low readings indicate little gain in survival, high ones much gain in survival. What is called T/C is the ratio of treated to control. Usually pIC50 stands for −log10 of the IC50, conventionally taken in molar units. Lower therefore signals a high IC50.

pIC50: −log10 of the molar value. Starred links: 1 amine or outer side, 2 acyl side, 3 side chain; linkers in the order of their positions; H or OH if unused. Positions of bridges follow the written chain, without caps; N, C: chain ends. Non-standard residues stand in square brackets, D forms with d. Residues, ends and D or L forms follow the SMILES beside them. Chains are numbered I, II in the order given. Actinocin(9to1) = Cc1c2oc3c(C)ccc(C(=O)[*:1])c3nc-2c(C(=O)[*:2])c(N)c1=O; NMeV = CN[C@H](C(=O)O)C(C)C; Sar = CNCC(=O)O

For `Cc1c2oc3c(C)ccc(C(=O)N[C@@H]4C(=O)N[C@H](C(C)C)C(=O)N5CCC[C@H]5C(=O)N(C)CC(=O)N(C)[C@@H](C(C)C)C(=O)O[C@@H]4C)c3nc-2c(C(=O)N[C@@H]2C(=O)N[C@H](C(C)C)C(=O)N3CCC[C@H]3C(=O)N(C)CC(=O)N(C)[C@@H](C(C)C)C(=O)O[C@@H]2C)c(N)c1=O` [DACTINOMYCIN] (I: T[dV]P[Sar][NMeV] / II: T[dV]P[Sar][NMeV]; ester I:1-I:C, II:1-II:C; linker I:N-II:N via Actinocin(9to1)), the inhibition in vivo at 0.15 mg/kg in [1] is 30%. In addition, in data set [2], the ILS was determined as 48%. The molecule also showed an MST in data set [3] of 43. In addition, 0.3 mg/kg produced 67% inhibition in vivo in data set [4]. This molecule registered an inhibition in vivo at 0.45 mg/kg in data set [5] of 83%. In [6], this molecule gave an inhibition in vivo at 0.6 mg/kg of 89%. The T/C is listed as 103% in data set [7]; 100% in data set [8]; 107% in data set [9]; 134% in [10]; 170% in data set [11]. Also, the Toxic deaths is reported as 0 in data set [12]; 1 in [13]; 0 in data set [14]; 1 in [15]; 4 in data set [17]. In addition, the inhibition in vivo at 0.075 mg/kg in data set [16] was 30%. The pIC50 in data set [18] is 6.05; in data set [19], 5.96; in [20], 7.30; in [26], 7.00. Further, the Activity in data set [21] is 100%; in [22], 10%; in data set [27], 22%; in [28], 100%. For the same molecule, the Adrenochrome formation in data set [23] is given as 2.29 nM min-1 (mg of protein)-1; in data set [24], “Inhibited”. Also, the NADPH oxidation (nM min-1 (mg of protein)-1) in data set [25] was determined as 10. Besides, the optimal dose in data set [29] and in data set [30] was 0.25 mg/kg throughout.
As to `CO[C@@]12[C@H](COC(N)=O)C3=C(C(=O)C(C)=C(N)C3=O)N1C[C@@H]1N[C@@H]12` [MITOMYCIN], the optimal dose in data set [31] and in data set [32] was 3 mg/kg each time.
